# In the array DNA melting data of Ke et al. (doi:10.1101/2024.01.08.574731):
# Tests used:
# [1] = folding enthalpy; higher = less favourable; fluorescence melt of hairpins on a sequencing array, two-state fit; conditions: sodium 0.088 M
# How it was run: (§1)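 Melting temperature and folding enthalpy were obtained by bootstrapped two-state fitting. Fits used Cy3 fluorescence of library hairpins with annealed Cy3 and quencher oligos on a sequenced MiSeq flow cell, imaged in 50 mM Na-HEPES pH 8.0, 25 mM NaCl in 2.5 °C steps up to 60 °C and normalised to pre-quench Cy3 and control constructs. Four replicates were combined by inverse-variance weighting, and fitted temperatures were raised by 9.35 °C to match UV melts.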
# [2] = melting temperature; fluorescence melt of hairpins on a sequencing array, two-state fit, raised by 9.35 °C to match UV melts; conditions: sodium 0.088 M
# How it was run: as §1
Sequence,folding enthalpy [1],Tm [2]
GCCGCTGGAAACGGTGGC (((.(.(....).).))),-44.9 kcal/mol,51.7 °C
GATCACAATTGTGATC ((((((....)))))),-41.6 kcal/mol,56.1 °C
GCGTAGCGAAAGCGGCGC (((..((....))..))),-22.4 kcal/mol,69.1 °C
GTGCGCGAAAGCGCCAC ((((((....))).))),-8.65 kcal/mol,52.2 °C
GAGAATGGAAACATTCCC (.(((((....))))).),-19.6 kcal/mol,31.2 °C
GCTAACGAAAGTTGGAGC ((((((....)))..))),-19.9 kcal/mol,33.1 °C
GATCGATCCGTCGATC ((((((....)))))),-44.8 kcal/mol,53.6 °C
GATCGCGCGGCGATC ((((((...)))))),-34.6 kcal/mol,68.5 °C
GCCCCGTCGAAAGACGGC (((..(((....)))))),-4.65 kcal/mol,34.4 °C
CCCTGGAAACAGGG (((((....))))),-20 kcal/mol,56.9 °C
GATCGTTCGCACGATC ((((((....)))))),-38 kcal/mol,54.2 °C
GTGCACGCGAAAGCGCAC (((..(((....)))))),-15.4 kcal/mol,56.3 °C
ATACCGAAAGGTAT (((((....))))),-20.2 kcal/mol,52.2 °C
GCGATGCGAAAGCTTTGC ((.(.((....)).).)),-21.2 kcal/mol,46.3 °C
GCTCACCGAAAGGTAAGC (((.(((....))).))),-29.1 kcal/mol,48.6 °C
GACCTGGCGAAAGCCGTC (((..(((....)))))),-5.62 kcal/mol,34.9 °C
GATCGGGTATCCGATC ((((((....)))))),-37.6 kcal/mol,65.4 °C
GTAGATGGAAACATCCAC ((.((((....)))).)),-16.9 kcal/mol,30.4 °C
GATCTCCAAGGAGATC ((((((....)))))),-35 kcal/mol,55.7 °C
GATCGGCTGTCCGATC ((((((....)))))),-39.6 kcal/mol,56.3 °C
GGGCCTGGAAACAGGTCC ((.((((....)))).)),-36.4 kcal/mol,65 °C
GACCTCCGAAAGGATGTC (((.(((....))).))),-32.4 kcal/mol,47.3 °C
GGCCACTCGAAAGAGGCC (((..(((....)))))),-27.7 kcal/mol,52.3 °C

Sequence,folding enthalpy [1],Tm [2]
GGCGGCTCGAAAGAGGCC (((..(((....)))))),-11.4 kcal/mol,51.6 °C
GAATACCCGAAAGGGTTC (((..(((....)))))),-7.33 kcal/mol,33 °C
GATCCCGGTGGGGATC ((((((....)))))),-40.2 kcal/mol,59.3 °C
GGCATGTCGAAAGACGCC (((..(((....)))))),-25.2 kcal/mol,52.1 °C
CGCGGCCGGAAACGGGCG (((..(((....)))))),-12.1 kcal/mol,65.6 °C
GCGTTTGGAAACAGACGC ((((.((....)).)))),-39.4 kcal/mol,52.7 °C
GGAAGTCGAAAGACGTCC (((.(((....))).))),-23.7 kcal/mol,52.2 °C
GCTCTGCGAAAGCCGGGC ((.(.((....)).).)),-20.1 kcal/mol,41.7 °C
GCTTGTGCGAAAGCAAGC (((..(((....)))))),-22.9 kcal/mol,46.5 °C
GTTAGGTCGAAAGACAAC (((..(((....)))))),-11.1 kcal/mol,27.2 °C
GGGCCCGGAAACGGGCTC (.(((((....))))).),-12.2 kcal/mol,68 °C
GATCATAGTATGATC ((((((...)))))),-35.6 kcal/mol,47.2 °C
GTTGGCGAAAGCCTAAC ((((((....))).))),-12.8 kcal/mol,43.4 °C
GTTGGTACGAAAGTAAAC (((..(((....)))))),-19.1 kcal/mol,34.6 °C
GATCCACAACTGGATC ((((((....)))))),-34.5 kcal/mol,47 °C
GAACTCGCGAAAGCGTTC (((..(((....)))))),-12.5 kcal/mol,27.4 °C
GCGTAAACACGC ((((....)))),-19.5 kcal/mol,50.4 °C
GCTGACGAAAGTCTGAGC ((((((....)))..))),-20.1 kcal/mol,43.5 °C
GATCGACTAATCGATC ((((((....)))))),-30.3 kcal/mol,49.9 °C
GTGCGAGGAAACTTGCGC (.((.((....)).)).),-18.1 kcal/mol,46 °C
GGTAACTCGAAAGAGACC (((..(((....)))))),-14.5 kcal/mol,31.3 °C
GTAGTTGCGAAAGCATAC (((..(((....)))))),-10.9 kcal/mol,31.1 °C
GCGATCGAAAGATGACGC ((((((....)))..))),-28.3 kcal/mol,44.1 °C

Sequence,folding enthalpy [1],Tm [2]
GTATTCGGAAACGAATAC (((((((....))))))),-48.2 kcal/mol,56.8 °C
GTCAAGCGAAAGCTGGAC (((.(((....))).))),-29.4 kcal/mol,62.4 °C
GATCCTTGCCAGGATC ((((((....)))))),-31 kcal/mol,51.5 °C
GTAAAAGGAAACTTTTAC (((((((....))))))),-37.1 kcal/mol,46.4 °C
GCCGAGGGAAACCTCGAC (.(((((....))))).),-14.1 kcal/mol,49.5 °C
GTTGAAGCGAAAGCTAAC (((..(((....)))))),-13.5 kcal/mol,34.3 °C
CGTTTCGGAAACGAACG (((.(((....)))))),-26.3 kcal/mol,44.9 °C
GTAGCCGGAAACGGTTGC (.(.(((....))).).),-15.2 kcal/mol,36.4 °C
GATCTCACGAAAGTGATC (((..(((....)))))),-9.7 kcal/mol,30.2 °C
GCCTTGCGAAAGCCCGGC (((..((....))..))),-23.2 kcal/mol,41.8 °C
GCTGAGCGAAAGCACTGC ((.(.((....)).).)),-20 kcal/mol,49.5 °C
GATCCAGTAATGGATC ((((((....)))))),-34.2 kcal/mol,58.7 °C
GATCCAAGCATGGATC ((((((....)))))),-41.2 kcal/mol,51.8 °C
GGGAAAGAAATTTCCC ((((((....)))))),-27.4 kcal/mol,48.7 °C
GATCCTAGGTAGGATC ((((((....)))))),-38.7 kcal/mol,52.9 °C
GGTGTCGGAAACGACGTC (..((((....))))..),-12.3 kcal/mol,36.8 °C
GCTCTCGGAAACGAGAAC (.(((((....))))).),-16 kcal/mol,41.8 °C
GTTCATGGAAACGTGAAC (((((.(....).))))),-40.6 kcal/mol,46.4 °C
CGCGACGGAAACGTGCG (((.(((....)))))),-28.3 kcal/mol,55.3 °C
GATCCCAGGGGGGATC ((((((....)))))),-32.3 kcal/mol,59.2 °C
GGACCACGAAAGTGATCC (((.(((....))).))),-29.1 kcal/mol,51.5 °C
GCGTTGCGAAAGCATTGC ((..(((....)))..)),-17.7 kcal/mol,43.5 °C
GATCGGATTTCCGATC ((((((....)))))),-36.5 kcal/mol,57.5 °C
